# SIAE primary = inhibitors of human sialic acid acetylesterase SIAE | 370,000 compounds, 0.69% hits | Q9HAT2 | inhibition, % at 9.66 µM | AID 1053197 | SIAE FP-Rh probe binding, fluorescence polarization;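 active = inhibition above a cutoff: mean of compounds within the control limits plus 3 SD of those, cut at about 17% in these data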
# PRMT1 FP inh = inhibitors of human PRMT1; recombinant PRMT1, activity-based probe fluorescence polarization; Q99873; inhibition, % at 2.79 µM; 370,000 compounds, 1.3% hits; AID 652257;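 active = inhibition above about 21% made by adding two undisclosed values, limit read from the data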
# Target sequence (Q99873 whole entry, looked up): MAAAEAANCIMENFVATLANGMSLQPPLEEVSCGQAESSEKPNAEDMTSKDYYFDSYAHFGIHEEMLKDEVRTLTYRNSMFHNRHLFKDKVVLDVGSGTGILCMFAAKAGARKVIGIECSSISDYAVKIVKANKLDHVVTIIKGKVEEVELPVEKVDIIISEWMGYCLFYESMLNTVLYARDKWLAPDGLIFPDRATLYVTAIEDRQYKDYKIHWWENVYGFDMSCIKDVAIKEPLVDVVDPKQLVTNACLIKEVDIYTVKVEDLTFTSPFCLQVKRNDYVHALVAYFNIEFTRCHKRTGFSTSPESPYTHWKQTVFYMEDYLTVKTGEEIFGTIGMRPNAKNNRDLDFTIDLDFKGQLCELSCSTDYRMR
# mABHD4 FP = inhibits mouse alpha/beta hydrolase domain 4; purified mABHD4, FP-Rh probe fluorescence polarization; inhibition, % at 8.92 µM; 370,000 compounds, 0.54% hits; AID 720543;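 active = inhibition exceeding the mean over every tested compound plus 3 SD, cut at about 30% in these data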
#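 system = mouse ABHD4 enzyme, wild type | medium = HEPES pH 7.0, NaCl, Pluronic buffer | also added = FP-Rh probe | incubation = Enzyme–compound pre-incubation 45 min, then probe 60 min, both 25 °C | technique = fluorescence polarization, excitation 525 nm, emission 598 nm, BODIPY TMR filters | controls = S159A mutant high control, sample median low control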
# HTRA1 inhibitor = inhibitors of human serine peptidase HTRA1. Q92743. recombinant HTRA1, FP-rhodamine activity-based probe, fluorescence polarization. inhibition, % at 5.96 µM. 340,000 compounds, 0.5% hits. AID 504803; in the data active = inhibition above about 36%
# ATG4B inh = ATG4B (human) cysteine protease inhibition; ATG4B cleavage of LC3-PLA2, NBD-HPC fluorescence, 1 h; Q9Y4P1; 340,000 compounds, 0.51% hits; inhibition, % at 8.33 µM; AID 504462; in the data active = inhibition above about 40%
# TCR CD3 inh = blocks the human TCR-CD3 interaction; TAMRA-labeled TCR probe fluorescence, biochemical; inhibition, % at 9.4 µM; 360,000 compounds, 0.37% hits; in the data active = inhibition above about 19%;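 also: recombinant mutant TCR 2C K166C tagged with TAMRA read by polarization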
# SIAE inh conf = confirmation of human SIAE inhibitors; shares compounds with SIAE primary; SIAE FP-Rh activity-based probe, fluorescence polarization; inhibition, % at 9.66 µM; 2,300 compounds, 13% hits; AID 1117263;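 active = mean inhibition of the replicates above the hit cutoff set in the primary screen, cut at about 17% in these data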;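 also: inhibitors lower polarization as more probe stays unbound to SIAE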
# Hits are given with their value; 0 = inactive; - = not tested or not shown. An excerpt weighted towards active compounds, which were near 2.9% of everything screened.
SMILES,SIAE primary,PRMT1 FP inh,mABHD4 FP,HTRA1 inhibitor,ATG4B inh,TCR CD3 inh,SIAE inh conf
CC(=O)NC(c1ccco1)c1cc(Cl)c2cccnc2c1O (configuration not stated),18.4,0,0,-,-,0,0
N=c1c2c(-c3ccccc3)c(-c3ccccc3)n(Cc3ccccc3)c2ncn1C1CCOCC1,0,0,0,-,-,-,-
FC(F)(F)Oc1cccc(Cn2ccc3ccc(-c4ccc5ccn(Cc6cccc(OC(F)(F)F)c6)c5c4)cc32)c1,0,0,0,-,-,-,-
O=c1c2cc3cccnc3nc2ncn1CCc1c[nH]c2ccccc12,0,0,0,-,-,-,-
COc1cc(NC(=O)Nc2nc(C(N)C3CCCCC3)cs2)cc(OC)c1OC (configuration not stated),20.6,0,0,-,-,0,0
CC(C)CCn1c(COc2ccccc2)n[nH]c1=S,20.0,0,0,0,0,0,0
O=C(N[C@H](C(=O)N1CCC[C@H]1C(=O)NCCc1ccccc1Cl)C1CCCCC1)C1CC1,0,0,0,-,-,0,-
O=C(NC1CCCCN(Cc2cccc(Cl)c2)C1=O)c1ccccn1 (configuration not stated),0,0,0,-,-,-,-
CCOc1ccc(NC(=O)NCc2ccccn2)cc1,20.1,0,0,0,0,0,0
O=C(Nc1ccccc1)/C(=C/c1cccnc1)NC(=O)c1ccco1,20.1,0,0,0,0,0,0
COc1ccccc1N1CCN(CCCCOc2cccc3ccccc23)CC1,50.0,0,0,0,0,0,0
COc1ccc(NC(=O)c2cccnc2)cc1,0,0,0,0,0,0,-
O=C(Nc1ccc(Br)cc1)OCCCN1CCC2(CCCCC2)C1=O,0,0,0,-,-,-,-
Cc1ccc(-n2nc3c(N4CCC(C(=O)N5CCN(C)CC5)CC4)nnc(C)c3c2C)cc1,0,0,0,0,0,0,-
O=C(NCc1ccccc1)C1(C(=O)C2CC2)CC(c2ccccn2)=NO1 (configuration not stated),0,0,0,-,-,-,-
Cc1nc2c3ccccc3nc(NNC(=O)CCC(=O)N3CCCC(C)C3)n2n1 (configuration not stated),19.1,0,0,0,0,0,0
CCC1NC(=O)c2cc3ccccc3cc2-n2c1nc1cc(C)cc(C)c1c2=O (configuration not stated),17.3,0,0,0,-,0,0
Clc1ccc2c(NCc3ccccn3)ccnc2c1,0,0,0,0,0,0,-
Fc1ccc(Nc2nnc(C(F)(F)F)s2)cc1Cl,0,0,0,0,0,0,-
CC(c1c[nH]c2ccccc12)c1c[nH]c2ccc(Br)cc12 (configuration not stated),0,0,0,-,-,-,-
COc1ccc(-n2c(SCC(=O)NNC(=S)Nc3ccccc3)nc3ccccc3c2=O)cc1,0,0,0,-,-,-,-
CC(C)(C)N(Cc1cn(Cc2ccccc2)nn1)S(=O)(=O)c1ccc(N2CCCC2)cc1Br,0,0,0,-,-,-,-
COc1ccc(C(=O)N(c2ccc(C)cc2)C2C=CS(=O)(=O)C2)cc1OC (configuration not stated),19.9,0,0,0,0,0,0
CCCCc1ccc(C2C3=C(CC(C)(C)CC3=O)NC3=C2C(=O)c2ccccc23)cc1 (configuration not stated),18.7,0,0,0,0,0,0
O=C(Nc1ccccc1C(F)(F)F)OC1CCC12CCC(c1ccccc1)CC2 (configuration not stated),0,0,0,-,-,-,-
SMILES,SIAE primary,PRMT1 FP inh,mABHD4 FP,HTRA1 inhibitor,ATG4B inh,TCR CD3 inh,SIAE inh conf
CCOC(=O)c1ccccc1NC(=O)COC(=O)CCC(=O)c1ccc(C)cc1,19.8,0,0,0,0,0,0
CCOC(=O)[C@]12CCCC=C1N(Cc1cccc3ccccc13)C(=O)[C@H](CC(=O)NCc1cccc3ccccc13)C2,0,0,0,-,-,0,-
Cc1ccc(C=Nc2ccccc2C(N)=O)o1,0,0,0,0,0,0,-
Cc1cc(C)c2c(=O)n3c(nc2c1)C(Cc1ccccc1)NC(=O)c1cc2ccccc2cc1-3 (configuration not stated),0,0,0,0,-,0,-
O=C(CSc1nnc(-c2cnccn2)n1-c1ccccc1)c1ccccc1Br,0,0,0,-,-,-,-
C=CCN(C)C(C#CCCCC)c1ccccc1 (configuration not stated),0,0,0,-,-,-,-
Cc1nn(CC(=O)N2CCN(S(=O)(=O)c3ccccc3)CC2)c(C)c1[N+](=O)[O-],17.7,0,0,0,0,0,0
Cc1ccc(S(=O)(=O)N2CCOCC2)cc1NC(=O)CSc1nc(N)cc(N)n1,0,0,0,0,0,0,-
COP(=O)(OC)C(Cc1ccccc1)NC(=O)CNC(=O)OCc1ccccc1 (configuration not stated),0,0,0,-,-,-,-
Cc1ccc2[nH]c3c(N4CCc5ccccc5C4)ncnc3c2c1,23.2,0,0,0,0,0,0
COC(=O)[C@@]12CCCCC3=C1N(CCC3)C(=O)[C@H]2CC(=O)N1CCN(C(=O)c2ccco2)CC1,0,0,0,-,-,-,-
CC(C)(C)c1ccc(-c2nnc(SCC(=O)Nc3ccc(Oc4ccccc4)cc3)n2Cc2ccco2)cc1,0,0,0,-,-,-,-
CCOc1ccc(CCNC(=O)CCCn2c(=O)c3cccn3c3cccnc32)cc1OCC,22.3,0,0,0,0,0,0
Cc1ccc(S(C)(=O)=O)cc1C(=O)Nc1ccc(S(=O)(=O)Nc2nccs2)cc1,23.9,0,0,0,0,0,0
COc1cc2ncnc(NCCCN3CCOCC3)c2cc1OC,38.2,0,0,0,0,0,0
CCCCCn1cc(CCC(=O)Nc2ccc(N(C)c3ccccn3)cc2)c2ccccc21,26.4,0,0,-,-,0,27.1
O=C(Nc1ccccc1C(F)(F)F)OCCN1C(=O)CCC12CCC(c1ccccc1)CC2 (configuration not stated),0,0,0,-,-,-,-
COc1ccc(Cl)cc1NC(=O)NC1CCCCC1,0,0,0,0,0,0,-
CCOC(=O)CCCNC(=O)OC1CCC12CCC(c1ccccc1)CC2 (configuration not stated),0,0,0,-,-,-,-
c1ccc2[nH]c(CN3CCN(c4ncnc5c4oc4ccccc45)CC3)nc2c1,19.9,0,0,0,0,0,0
Clc1ccc(-c2csc(N3CCCCCC3)n2)cc1,76.2,0,0,0,0,0,0
CCOc1ccc(Cl)cc1/C=C1/C(=O)ON=C1C,17.9,0,0,0,0,0,0
COc1ccc(NC(=S)N/N=C/c2cccn2Cc2ccc(F)cc2)cc1,18.6,0,0,0,0,0,0
O=S1(=O)c2ccc(N3CCC[C@@H]3CO)cc2OCCCN1C1CC1,0,0,0,-,-,-,-
Cc1onc(-c2c(F)cccc2Cl)c1-c1ncc(-c2ccc(Cl)cc2)o1,0,0,0,-,-,0,-
